Source: PubChem BioAssay (several laboratories)
The list is not random: actives were taken first. Their share in the collection is about 2.6%.
Rad51 HR inh: blocks human Rad51 in homologous recombination | Q06609 | hRad51 DNA strand exchange, fluorescence dequenching | inhibition, % at 10 µM | 200,000 compounds, 0.085% hits | AID 1385;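 active = inhibition above 40% at the single screening dose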
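Material: Human Rad51 nucleoprotein filaments preassembled on unlabelled ssDNA | Also added: Labelled 47-mer dsDNA for strand exchange | Dosing: Single dose, 10 µM final compound | Schedule: 30-min compound preincubation and 15-min exchange, both room temperature | Technique: Fluorescence dequenching at 485/520 nm | Measure: Percent inhibition relative to plate controls and blanks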
Hsp70 activator: Hsp70 transcriptional activation, primary screen | HeLa Hsp70 promoter luciferase reporter, luminescence; scaled: vehicle 0, proteasome-inhibitor control 100% | activation, % at 10 µM | 200,000 compounds, 0.04% hits;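 active = activation above the mean across all tested compounds plus 3 SD, cutoff set per campaign, cut at about 5.5% in these data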
HSF1 inhib: HSF1 inhibition; NIH3T3-HGL HSE-luciferase, MG132-induced, luminescence 8 h; stronger effect = lower value; activity change, negative = inhibition, % at 7.5 µM (by protocol); 300,000 compounds, 0.77% hits; AID 2098;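 active = more than half of replicate wells show activity change below -50%, luminescence cut by over half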;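 note: luciferase reports HSF-1 transcriptional activity via heat shock element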
HSV replic up: increases HSV replication in cells; HSV replication augmentation in cells, fold increase; maximum fold increase; 220,000 compounds, 0.005% hits; in the data active = maximum fold increase above about 1.5; tested in PC3 cells
Mdm2 ligase inh: Mdm2 E3 ligase (human) inhibition; Q00987; cell-based MDM2 ubiquitination luciferase reporter, 2 h; 0 = plate control, 100 = twice control, blank-subtracted; signal enhancement, % at 5 µM; 210,000 compounds, 0.11% hits;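 active = signal enhancement of 30% or more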;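 note: luminescence tracks abundance of the self-degrading MDM2-luciferase fusion protein; higher signal means inhibition of MDM2 E3 ligase activity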
Target sequence (Q00987 whole entry, looked up, the tested form may be a part): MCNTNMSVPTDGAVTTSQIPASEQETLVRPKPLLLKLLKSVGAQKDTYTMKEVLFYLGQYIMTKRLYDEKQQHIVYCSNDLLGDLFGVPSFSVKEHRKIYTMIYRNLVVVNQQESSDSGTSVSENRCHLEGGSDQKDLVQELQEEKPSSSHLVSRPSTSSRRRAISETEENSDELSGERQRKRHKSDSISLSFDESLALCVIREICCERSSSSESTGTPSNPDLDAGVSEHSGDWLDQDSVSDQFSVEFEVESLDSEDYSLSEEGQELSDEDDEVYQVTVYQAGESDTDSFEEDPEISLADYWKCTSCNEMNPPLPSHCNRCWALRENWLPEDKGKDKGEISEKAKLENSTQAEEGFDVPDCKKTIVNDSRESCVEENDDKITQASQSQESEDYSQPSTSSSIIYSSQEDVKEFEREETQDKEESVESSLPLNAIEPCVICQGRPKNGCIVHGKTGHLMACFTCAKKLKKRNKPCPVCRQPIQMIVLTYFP
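Timing – 2 h compound exposure at 37 °C · Assay system – mammalian cells stably expressing self-ubiquitinating, self-degrading MDM2 E3–luciferase fusion · Amount – 2000 cells seeded into each well · Measure – % luminescence enhancement versus blank-corrected plate control mean · Measured by – SteadyLite luminescence, 15 min reagent step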
HSF1 activator: increases HSF-1 driven luciferase reporter signal | 300,000 compounds, 1.7% hits | NIH3T3-HGL HSF-1 luciferase reporter, MG132, 8 h; 100% = twice DMSO control signal | activation, % at 9 µM;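 active = mean replicate activation of at least 50% with a set share of replicates each reaching 50%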
Hits are given with their value; – = inactive; ? = inconclusive; · = no result given.

SMILES | Rad51 HR inh | Hsp70 activator | HSF1 inhib | HSV replic up | Mdm2 ligase inh | HSF1 activator
CCc1cccc(OCC2Cn3c(nc4c3c(=O)[nH]c(=O)n4C)O2)c1 (configuration not stated) | · | · | – | · | · | –
Cc1ccccc1CCNC(=O)Cn1ccc2cc(S(=O)(=O)N3CCCC3)ccc21 | · | · | – | · | · | –
O=C(N/N=C/c1sc2ccccc2c1O)c1ccccc1 | – | – | – | ? | – | 270
Cc1ccccc1C(=O)Nc1ccc2c(c1)OCCO2 | · | · | – | · | · | –
COC(=O)c1ccccc1-n1cccc1C(=O)NP(=O)(N1CCOCC1)N1CCOCC1 | – | – | – | – | – | –
O=C(NCCc1ccc(Cl)cc1)c1ccc2c(c1)OCCO2 | · | · | – | · | · | –
CC1CCCCN1C(=O)/C=C/c1ccccc1[N+](=O)[O-] (configuration not stated) | – | – | – | – | – | –
CN(C)c1ccc(C(CNC(=O)c2cccs2)N(C)C)cc1 (configuration not stated) | · | · | – | · | · | –
c1ccc(Cc2cc(-c3ccccc3)on2)cc1 | – | – | – | – | – | 71
O=C(c1ccc(F)cc1)c1ccc(N2CCCCC2)cc1 | · | · | – | · | · | 63.9
Cc1ccc(-c2nn[nH]n2)o1 | – | – | -58.0 | – | – | –
O=S(=O)(Cc1ccccc1)N1CCN(c2ccccc2)CC1 | – | – | – | – | – | –
COc1ccc(N=N/C(=C\O)C(=O)c2cccs2)cc1 | – | – | – | · | – | 66.8
CCC(C)[C@H](NC(=O)[C@@H]1Cc2ccccc2CN1)C(=O)Nc1ccc2c(c1)OCO2 (some centres not stated) | · | · | – | · | · | 77
CCOC(=O)c1c(C)nc2c3ccccc3ccn12 | – | – | – | – | – | ?
O=C(NN=C1CCCCCCC1)c1ccc(F)cc1 | – | – | – | – | – | –
CN(C)CCNc1nc2sc3c(c2c(=O)n1-c1ccccc1)CCCCC3 | – | · | – | – | – | 50.4
COc1ccc(CN2CCN(c3nc4ccccc4s3)CC2)cc1 | · | · | – | · | · | –
COc1ccc(/C=C/C(=O)C23CC4CC(CC(C4)C2)C3)cc1CN1CCOCC1 | – | – | – | – | – | 122.1
CCc1ccc(Nc2nnc(SCC(=O)Nc3cccc(S(=O)(=O)NC4=NCCCCC4)c3)s2)cc1 | – | – | – | – | – | 54.6
COc1ccccc1/C=C/C(=O)Nc1cccnc1 | · | · | – | · | · | –
C/C(=C\C(=O)Nc1cscc1C)C(=O)O | – | · | – | – | – | 74
CC(=O)N/N=C(/C)c1ccc(NC(=O)c2csc(C)c2C)cc1 | · | · | – | · | · | 70.9
O=C(NCCc1ccccc1F)c1ccc2c(c1)OCCO2 | · | · | -75.3 | · | · | –
COc1ccc(S(=O)(=O)NC(C)C(=O)Nc2ccccc2C(F)(F)F)cc1 (configuration not stated) | 93.6 | – | – | – | – | –
SMILES | Rad51 HR inh | Hsp70 activator | HSF1 inhib | HSV replic up | Mdm2 ligase inh | HSF1 activator
COCCCN1C(=O)/C(=C\c2ccc3c(c2)OCO3)C(C(=O)OC)=C1C | – | – | – | – | – | –
Cc1ccc(S(=O)(=O)Nc2c(C)cc(C)nc2Cl)cc1 | · | · | – | · | · | –
Clc1cc2nc(-c3cccnc3Cl)[nH]c2cc1Cl | · | · | – | · | · | 54.8
Cc1ccc2cccc(NS(=O)(=O)c3ccccc3)c2n1 | · | · | – | · | · | 140
O=C(NCCc1ccc(Cl)cc1)c1ccc(Br)s1 | · | · | – | · | · | 67.1
COC(=O)/C(=C(O)\C=C\c1ccccc1[N+](=O)[O-])c1nc2ccccc2[nH]1 | · | · | – | · | · | –
Cc1ccccc1CN1CCN(S(=O)(=O)c2ccc(F)cc2)CC1 | – | – | – | – | – | –
Cc1cccc(Nc2nnc(SCC(=O)Nc3cccc(S(=O)(=O)N4CCCCC4)c3)s2)c1 | · | – | – | – | – | 58.3
COCCN(CC(=O)NC1CCCCC1)C(=O)/C=C/C(=O)c1ccc(OC)cc1O | · | – | -83.5 | – | – | –
